From ChEMBL document CHEMBL1134633, “Synthesis and antiviral activity of novel 5-(1-cyanamido-2-haloethyl) and 5-(1-hydroxy(or methoxy)-2-azidoethyl) analogues of uracil nucleosides” (J Med Chem, 2001) come the findings set out here.

The subject of experiment [1] is Human alphaherpesvirus 1. In words: Inhibition of plaque formation in monolayers of HSV-1 KOS Vero cells by 50%. In kind it is functional, organism-based. The settings on record: Human alphaherpesvirus 1, Vero. The essentials: (§1)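 Vero cells in DMEM with 5% FBS, seeded 1 day ahead, infected with ~100 PFU/well (KOS, TK+; KOSSB, TK−) for 1 h at 37 °C. Inoculum replaced with drug dilutions in duplicate: first 25, 10, 5, 1 µg/mL (KOS) or 50, 25, 10, 1 µg/mL (KOSSB), then 1:2 series. After 48 h at 37 °C, methanol fixation and Giemsa staining. EC50 from plaque counts versus no-drug controls.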

Experiment [2] relates to Human alphaherpesvirus 1. In words: Inhibition of plaque formation in monolayers of HSV-1 KOSSB(TK-) Vero cells by 50%. The class given is functional, organism-based. The settings on record: Human alphaherpesvirus 1, Vero. The essentials:
as §1

Another experiment deals with Human alphaherpesvirus 3. In words: Inhibition of viral cytopathic effect in infected human foreskin fibroblast cell in monolayers of VZV Ellen […] by 50%. In kind it is functional, organism-based.
Another experiment has as its system Human alphaherpesvirus 2. As to the kind of experiment: Inhibition of viral cytopathic effect in infected human foreskin fibroblast cell monolayers of HSV-2 MS […] by 50%. The class given is functional, organism-based.
Experiment [3] relates to Human alphaherpesvirus 1. In words: Inhibition of plaque formation in monolayers of HSV-1 E-377 Vero cells by 50%. The class given is functional, organism-based. The following applies: Human alphaherpesvirus 1, Vero.
Experiment [4] has as its system Human betaherpesvirus 5 (HCMV). As to the kind of experiment: Inhibition of viral cytopathic effect in infected human foreskin fibroblast cell in monolayers of HCMV AD-169 by 50%.
Experiment [5] has as its system Human alphaherpesvirus 1. As to the kind of experiment: Inhibition of plaque formation in monolayers of HSV-1 E-377 (TK+) Vero cells by 50%. The following applies: Human alphaherpesvirus 1, Vero. In kind it is functional, organism-based.
Experiment [6] concerns Human alphaherpesvirus 1. As to the kind of experiment: Inhibition of plaque formation in monolayers of HSV-1 KOS (TK+) Vero cells by 50%. In kind it is functional, organism-based. The settings on record: Human alphaherpesvirus 1, Vero. Summed up:
as §1

Experiment [7] relates to Human alphaherpesvirus 1. As to the kind of experiment: Inhibition of plaque formation in monolayers of HSV-1 E-377(TK+) Vero cells by 50%. In kind it is functional, organism-based. The settings on record: Human alphaherpesvirus 1, Vero.
For experiment [8], the system named is Human alphaherpesvirus 1. As to the kind of experiment: Inhibition of plaque formation in monolayers of HSV-1 KOS (TK+)Vero cells by 50%. In kind it is functional, organism-based. The following applies: Human alphaherpesvirus 1, Vero. Summed up:
as §1

For experiment [9], the system named is Human betaherpesvirus 5 (HCMV). As to the kind of experiment: Inhibition of viral cytopathic effect in infected human foreskin fibroblast cell in monolayers of HCMV AD-169 by 50%. This is another data set of the same source.

With `N#CNC(CCl)c1cn([C@H]2C[C@H](O)[C@@H](CO)O2)c(=O)[nH]c1=O` (stereo partly drawn), the EC50 in the experiment on Human alphaherpesvirus 1 [1] was 37.5 µM; with Human alphaherpesvirus 1 [2], above 150 µM; in the experiment on Human alphaherpesvirus 3, 31.5 µM; in the experiment with Human alphaherpesvirus 2, 105 µM; with Human alphaherpesvirus 1 [3], 210 µM; in [4] it was 274 µM.

Regarding `[N-]=[N+]=NCC(O)c1cn([C@H]2C[C@H](O)[C@@H](CO)O2)c(=O)[nH]c1=O` (stereo partly drawn), the EC50 was above 80 µM with Human alphaherpesvirus 1 [1]; above 161 µM in the experiment with Human alphaherpesvirus 1 [2]; above 322 µM in the experiment with Human alphaherpesvirus 3; above 322 µM in the experiment with Human alphaherpesvirus 2; above 322 µM with Human alphaherpesvirus 1 [3]; above 322 µM in experiment [4].

Take `COC(CN=[N+]=[N-])c1cn([C@H]2C[C@H](O)[C@@H](CO)O2)c(=O)[nH]c1=O` (stereo partly drawn): the EC50 in the experiment on Human alphaherpesvirus 1 [1] is above 75 µM; in the experiment on Human alphaherpesvirus 1 [2], above 150 µM; in the experiment on Human alphaherpesvirus 3, above 300 µM; with Human alphaherpesvirus 2, above 300 µM; with Human alphaherpesvirus 1 [3] it was above 300 µM; in [4] it was above 300 µM.

For `N#CNC(CI)c1cn([C@H]2C[C@H](O)[C@@H](CO)O2)c(=O)[nH]c1=O` (stereo partly drawn), the EC50 in the experiment with Human alphaherpesvirus 1 [5] is 9.4 µM; in the experiment with Human alphaherpesvirus 1 [6] it was 1.6 µM; in the experiment on Human alphaherpesvirus 1 [2], 15.3 µM; with Human alphaherpesvirus 3, 14.6 µM; with Human alphaherpesvirus 2, 77.8 µM; in [4], above 236 µM.

Regarding `N#CNC(CBr)c1cn([C@H]2C[C@H](O)[C@@H](CO)O2)c(=O)[nH]c1=O` (stereo partly drawn), the half-maximal effective concentration (EC50) is above 133 µM in the experiment on Human alphaherpesvirus 1 [2]; 42.5 µM in the experiment with Human alphaherpesvirus 1 [7]; 20.7 µM with Human alphaherpesvirus 3; 6.6 µM in the experiment with Human alphaherpesvirus 1 [8]; 87.7 µM in the experiment with Human alphaherpesvirus 2; above 266 µM in [4].

Consider `N#CNC(CBr)c1cn(C2O[C@H](CO)[C@@H](O)[C@@H]2O)c(=O)[nH]c1=O` (stereo partly drawn), for which the EC50 in the experiment with Human alphaherpesvirus 1 [1] is 62.5 µM; with Human alphaherpesvirus 1 [2] it was above 125 µM; in the experiment with Human alphaherpesvirus 3, 32 µM; in the experiment with Human alphaherpesvirus 2, above 256 µM; with Human alphaherpesvirus 1 [3] it was above 256 µM; in [4] it was above 256 µM.

On to `N#CNC(CI)c1cn(C2O[C@H](CO)[C@@H](O)[C@@H]2O)c(=O)[nH]c1=O` (stereo partly drawn), for which the EC50 is 22.8 µM in the experiment on Human alphaherpesvirus 1 [1]; above 114 µM in the experiment on Human alphaherpesvirus 1 [2]; 11.4 µM in the experiment with Human alphaherpesvirus 3; above 228 µM in the experiment with Human alphaherpesvirus 2; above 228 µM with Human alphaherpesvirus 1 [3]; above 228 µM in [4].

With `Nc1nc2c(ncn2COCCO)c(=O)[nH]1` [ACYCLOVIR], the half-maximal effective concentration (EC50) is 2.2 µM with Human alphaherpesvirus 1 [1], 178 µM with Human alphaherpesvirus 1 [2], 6.2 µM in the experiment with Human alphaherpesvirus 2 and 4.4 µM in the experiment on Human alphaherpesvirus 1 [3].

As to `O=c1[nH]c(=O)n([C@H]2C[C@H](O)[C@@H](CO)O2)cc1/C=C/Br` [BRIVUDINE], the EC50 is 1.5 µM with Human alphaherpesvirus 1 [1]; above 150 µM in the experiment on Human alphaherpesvirus 1 [2]; 0.003 µM in the experiment on Human alphaherpesvirus 3; 2.7 µM in the experiment on Human alphaherpesvirus 1 [3]; above 150 µM in experiment [4].

Take `CCc1cn([C@H]2C[C@H](O)[C@@H](CO)O2)c(=O)[nH]c1=O` [EDOXUDINE]: the EC50 with Human alphaherpesvirus 1 [1] was 19.5 µM; in the experiment on Human alphaherpesvirus 1 [2] it was above 780 µM; in the experiment with Human alphaherpesvirus 3, 32.7 µM; with Human alphaherpesvirus 2, 58.5 µM; in the experiment with Human alphaherpesvirus 1 [3], 42.9 µM; in experiment [9], above 390 µM.

In [4], `Nc1nc2c(ncn2COC(CO)CO)c(=O)[nH]1` [GANCICLOVIR] gave an EC50 of 0.23 µM.
